High-throughput results deposited in PubChem BioAssay by Broad Institute.
Pf Dd2 growth – blocks growth of Plasmodium falciparum Dd2 parasites; P. falciparum Dd2 growth, SYBR Green, 72 h; stronger effect = lower value; activity change, % at 10 µM; actives 2.3% (n = 94,000); AID 1159554; in the data active = activity change below about -80%; inconclusive = no clear call, values can overlap the other calls
KDM4C inh – blocks human GASC-1 (KDM4C) demethylase activity; Q9H3R0; inhibition, % at 12.5 µM; GST-KDM4C 2-372, H3K9me3 peptide, LANCE TR-FRET; actives 0.15% (n = 96,000);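 active = mean replicate inhibition above about 25%, with at least 55% of replicates also reaching it, limit read from the data, passing the limit was not always enough; inconclusive = only one of those two conditions met; inactive = neither condition met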
Target sequence (Q9H3R0 2-372 limits assumed): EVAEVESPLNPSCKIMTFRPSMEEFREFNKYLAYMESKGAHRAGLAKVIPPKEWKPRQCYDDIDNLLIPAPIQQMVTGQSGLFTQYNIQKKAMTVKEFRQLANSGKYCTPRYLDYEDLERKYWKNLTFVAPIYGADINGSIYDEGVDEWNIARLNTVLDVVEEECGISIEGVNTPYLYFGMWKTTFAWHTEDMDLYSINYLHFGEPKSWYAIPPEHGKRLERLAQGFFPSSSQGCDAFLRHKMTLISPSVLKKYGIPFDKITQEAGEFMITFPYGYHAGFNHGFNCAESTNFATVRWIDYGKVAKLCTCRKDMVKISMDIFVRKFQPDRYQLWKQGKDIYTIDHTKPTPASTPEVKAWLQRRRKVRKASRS
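Test system – GST-tagged GASC-1 (JMJD2C) catalytic fragment, aa 2-372 · Medium – HEPES buffer, pH 7.5, plus ascorbate · Reagent – H3K9me3 peptide with Fe(II)/2OG · Compound – one test concentration per compound · Timing – 30 min reaction, 60 min detection, RT · Technique – TR-FRET with Eu antibody and ULight streptavidin, EDTA stop · Read-out basis – inhibition from TR-FRET ratio decrease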
IDH1 R132H inh – blocks human IDH1 R132H reductase activity. diaphorase/resazurin fluorescence, 60 min. inhibition, % at 10 µM. actives 0.18% (n = 70,000); in the data active = inhibition above about 34%; inconclusive = no clear call, values can overlap the other calls; inactive = below about 11%;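 also: 0% = DMSO and 100% = no enzyme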
T cruzi growth-1 – blocks T. cruzi growth in NIH3T3 culture | T. cruzi beta-gal in NIH3T3, GalScreen luminescence, 90 h | inhibition, % at 8.34 µM | actives 5.9% (n = 77,000) | AID 624255;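 active = mean inhibition above about 93%, with at least 55% of replicates each passing it, limit read from the data, passing the limit was not always enough; inconclusive = only one of those two conditions holds; inactive = neither condition holds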
T cruzi growth-2 – blocks T. cruzi growth in NIH3T3 host cells; shares compounds with T cruzi growth-1; T. cruzi beta-gal in NIH3T3, GalScreen luminescence, 90 h; inhibition, % at 8.35 µM; actives 72% (n = 5,600);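 active = mean replicate inhibition above about 95% and at least 55% of replicates individually reaching it, limit read from the data; inconclusive = only one of the two criteria is met; inactive = neither criterion is met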
T cruzi growth-3 – blocks T. cruzi growth in NIH3T3 host cells; actives 21% (n = 5,600); T. cruzi beta-gal in NIH3T3, GalScreen luminescence, 90 h; AID 651740; inhibition, % at 2.09 µM; shares compounds with T cruzi growth-1;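 active = mean inhibition above about 95%, with at least 55% of replicates also reaching it, limit read from the data; inconclusive = meets just one of the two conditions; inactive = meets neither condition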;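 also: plate controls were neutral control median for no effect and positive control median for full effect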
3T3 cytotox – kills mouse NIH/3T3 fibroblasts; shares compounds with T cruzi growth-1; cytotoxicity (signal decrease), % at 8.35 µM; actives 14% (n = 5,600); NIH/3T3 viability, CellTiter-Glo ATP luminescence, 90 h;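 active = mean signal decrease across replicates above about 35% based on untreated-well scatter, with enough replicates individually passing, limit read from the data; inconclusive = no rule stated though some were filed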;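 also: 0% = median of neutral control wells and 100% = median of positive control wells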
NIH3T3 tox 2 – cytotoxicity in mouse NIH/3T3 fibroblasts; shares compounds with T cruzi growth-1; NIH/3T3 viability, CellTiter-Glo ATP luminescence, 90 h; inhibition, % at 24.9 µM; actives 56% (n = 5,600);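 active = mean loss of cell viability signal at or above a set limit, and enough replicates individually reaching it; inconclusive = meets only the mean limit or only the replicate share; inactive = meets neither condition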;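 also: 0% = median of neutral control wells and 100% = median of positive control wells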
An asterisk follows results filed as active. Only some compounds are listed: those with a hit (about 5.8% of all), similar ones and a draw of the others.

C[C@@H]1CN([C@@H](C)CO)S(=O)(=O)c2ccc(C3=CCCCC3)cc2O[C@H]1CN(C)C(=O)C1CCCCC1 was read as Pf Dd2 growth -46, KDM4C inh 0, IDH1 R132H inh 6, T cruzi growth-1 118*, T cruzi growth-2 104*, T cruzi growth-3 45, 3T3 cytotox 9 and NIH3T3 tox 2 96*.
For O=C(CCc1nc(-c2ccccc2F)no1)Nc1ccccc1[N+](=O)[O-] the results were IDH1 R132H inh 0.
For C[C@H]1CN([C@@H](C)CO)S(=O)(=O)c2ccc(-c3ccncc3)cc2O[C@H]1CN(C)C(=O)c1ccc2c(c1)OCO2 the results were Pf Dd2 growth -51, KDM4C inh -2, IDH1 R132H inh -1, T cruzi growth-1 102*, T cruzi growth-2 103*, T cruzi growth-3 89, 3T3 cytotox 24 and NIH3T3 tox 2 44*.
For C[C@@H](O)C#Cc1ccc([C@H]2[C@@H](CO)N3CCCCN(C(=O)c4ccncc4)C[C@H]23)cc1 the results were Pf Dd2 growth 23, KDM4C inh 1 and T cruzi growth-1 16.
For CCCC#Cc1ccc([C@H]2[C@H]3CN(S(=O)(=O)c4ccccc4F)CCCCN3[C@H]2CO)cc1 the results were Pf Dd2 growth -10, KDM4C inh 1, T cruzi growth-1 inconclusive, T cruzi growth-2 111*, T cruzi growth-3 77, 3T3 cytotox 23 and NIH3T3 tox 2 105*.
For COCC(=O)N1CC[C@@H]2[C@H]1c1cc(-c3cccc(F)c3)ccc1N(C)[C@H]2CO the results were Pf Dd2 growth 25, KDM4C inh 1, T cruzi growth-1 102*, T cruzi growth-2 107*, T cruzi growth-3 77, 3T3 cytotox -5 and NIH3T3 tox 2 4.
Screening Cc1ccc(S(=O)(=O)N(C)C[C@H]2OCCCC[C@H](C)Oc3ccc(NC(=O)c4ccccc4)cc3C(=O)N([C@@H](C)CO)C[C@@H]2C)cc1 returned Pf Dd2 growth -82*, KDM4C inh 0, IDH1 R132H inh 0, T cruzi growth-1 104*, T cruzi growth-2 106*, T cruzi growth-3 43, 3T3 cytotox -9 and NIH3T3 tox 2 -32.
`N#C[C@H]1N[C@H](CO)[C@H]1c1ccc(C#CC2CCCC2)cc1` gave Pf Dd2 growth 4, KDM4C inh 4, T cruzi growth-1 101*, T cruzi growth-2 99*, T cruzi growth-3 68, 3T3 cytotox 5 and NIH3T3 tox 2 27*.
Cc1ccc(C)c(OCC(=O)Nc2cccc(Oc3ccc4c(c3)C(=O)NC4=O)c2)c1 was read as IDH1 R132H inh 0.
Screening CCCN1C[C@H](C)[C@@H](OC)CN(C)C(=O)c2ccc(NC(=O)Nc3c(C)noc3C)cc2OC[C@H]1C returned Pf Dd2 growth -2, KDM4C inh -1, IDH1 R132H inh 0 and T cruzi growth-1 -27.
`COc1cccc(S(=O)(=O)Nc2ccc3c(c2)C(=O)N(C)[C@H]2CC[C@H](CC(=O)NCC4CCCCC4)O[C@H]2CO3)c1` gave Pf Dd2 growth -1, KDM4C inh -1 and T cruzi growth-1 -4.
C[C@H]1CN([C@@H](C)CO)S(=O)(=O)c2ccc(C#Cc3ccc(F)cc3)cc2O[C@H]1CN(C)S(C)(=O)=O was read as Pf Dd2 growth -36, KDM4C inh 1, IDH1 R132H inh -2, T cruzi growth-1 118*, T cruzi growth-2 105*, T cruzi growth-3 59, 3T3 cytotox 20 and NIH3T3 tox 2 2.
For Cc1ccc(S(=O)(=O)N2C[C@H](O)COC[C@@H]3O[C@H](CC(=O)N[C@@H]4CCN(Cc5ccccc5)C4)CC[C@H]32)cc1 the results were Pf Dd2 growth -19, KDM4C inh 1 and T cruzi growth-1 68.
For C[C@H](CO)N1C[C@H](C)[C@@H](CN(C)S(=O)(=O)c2ccccc2)OCCCC[C@H](C)Oc2ccc(NC(=O)C3CCCCC3)cc2C1=O the results were Pf Dd2 growth -53, KDM4C inh 0 and T cruzi growth-1 55.
COc1ccc(C#Cc2cnc3c(c2)C(=O)N([C@H](C)CO)C[C@H](C)[C@H](CN(C)C)O3)cc1 was read as Pf Dd2 growth -59, KDM4C inh 22, IDH1 R132H inh 2, T cruzi growth-1 101*, T cruzi growth-2 80, T cruzi growth-3 25, 3T3 cytotox 12 and NIH3T3 tox 2 65*.
For CN(C)CC#Cc1cccc(-c2nc(C(=O)NCCCN3CCOCC3)cc3c2[C@H](CCO)N(S(=O)C(C)(C)C)C3)c1 (stereo partly specified) the results were T cruzi growth-1 105*, T cruzi growth-2 85, T cruzi growth-3 63, 3T3 cytotox -18 and NIH3T3 tox 2 -5.
For COc1ccc(S(=O)(=O)Nc2ccc3c(c2)C(=O)N([C@H](C)CO)C[C@H](C)[C@@H](CN(C)S(=O)(=O)c2ccc(Cl)cc2)OCCCC[C@H](C)O3)cc1 the results were Pf Dd2 growth -64, KDM4C inh -2, IDH1 R132H inh 0 and T cruzi growth-1 93.
O=C(C[C@H]1CC[C@H]2[C@@H](COC[C@@H](O)CN2S(=O)(=O)c2ccc(Cl)cc2)O1)N[C@@H]1CCN(Cc2ccccc2)C1 was read as Pf Dd2 growth -29, KDM4C inh -1, T cruzi growth-1 96*, T cruzi growth-2 inconclusive, T cruzi growth-3 71, 3T3 cytotox -11 and NIH3T3 tox 2 0.
For CCCN1[C@H](C(=O)NCCCN2CCOCC2)[C@@H](CO)[C@@H]2Cn3c(ccc(-c4cccnc4)c3=O)[C@@H]21 the results were Pf Dd2 growth 11, KDM4C inh 1 and T cruzi growth-1 -38.
COc1ccc(C#Cc2ccc([C@@H]3[C@@H](CO)N4CCCCN(Cc5ccncc5)C[C@H]34)cc2)cc1 was read as Pf Dd2 growth -74, KDM4C inh 2, T cruzi growth-1 inconclusive, T cruzi growth-2 100*, T cruzi growth-3 inconclusive, 3T3 cytotox 89* and NIH3T3 tox 2 105*.
For Cc1ccc(C)c(NC(=O)C(Cc2ccccc2)N2C(=O)c3ccccc3C2=O)c1 (stereo unspecified) the results were IDH1 R132H inh 0.
C[C@@H]1CN([C@H](C)CO)C(=O)c2cccc(NC(=O)Nc3ccc(F)cc3)c2O[C@@H]1CN(C)Cc1ccc(-c2ccccc2)cc1 was read as Pf Dd2 growth -34, KDM4C inh -2, T cruzi growth-1 inconclusive, T cruzi growth-2 105*, T cruzi growth-3 75, 3T3 cytotox 32 and NIH3T3 tox 2 71*.
